Reference: paper PMC3434103 (The Journal of General Physiology, 2012)
Entries after “also recorded” stand apart in the source; their conditions may differ. Ends that are not written are not given here.

How the values were obtained:
[1] = biological target: WT recombinant ryanodine-modified RyR2 channels (Mus musculus, UniProt E9Q401); assay: biochemical
L4865A RyR2 [2] = biological target: T1, L4865A RyR2 (Mus musculus, UniProt E9Q401, L4864A); assay: TPeA block of EMD 41000-activated L4865A RyR2; format: biochemical; conditions: 60 mV
T1 sequence (E9Q401 whole entry L4864A): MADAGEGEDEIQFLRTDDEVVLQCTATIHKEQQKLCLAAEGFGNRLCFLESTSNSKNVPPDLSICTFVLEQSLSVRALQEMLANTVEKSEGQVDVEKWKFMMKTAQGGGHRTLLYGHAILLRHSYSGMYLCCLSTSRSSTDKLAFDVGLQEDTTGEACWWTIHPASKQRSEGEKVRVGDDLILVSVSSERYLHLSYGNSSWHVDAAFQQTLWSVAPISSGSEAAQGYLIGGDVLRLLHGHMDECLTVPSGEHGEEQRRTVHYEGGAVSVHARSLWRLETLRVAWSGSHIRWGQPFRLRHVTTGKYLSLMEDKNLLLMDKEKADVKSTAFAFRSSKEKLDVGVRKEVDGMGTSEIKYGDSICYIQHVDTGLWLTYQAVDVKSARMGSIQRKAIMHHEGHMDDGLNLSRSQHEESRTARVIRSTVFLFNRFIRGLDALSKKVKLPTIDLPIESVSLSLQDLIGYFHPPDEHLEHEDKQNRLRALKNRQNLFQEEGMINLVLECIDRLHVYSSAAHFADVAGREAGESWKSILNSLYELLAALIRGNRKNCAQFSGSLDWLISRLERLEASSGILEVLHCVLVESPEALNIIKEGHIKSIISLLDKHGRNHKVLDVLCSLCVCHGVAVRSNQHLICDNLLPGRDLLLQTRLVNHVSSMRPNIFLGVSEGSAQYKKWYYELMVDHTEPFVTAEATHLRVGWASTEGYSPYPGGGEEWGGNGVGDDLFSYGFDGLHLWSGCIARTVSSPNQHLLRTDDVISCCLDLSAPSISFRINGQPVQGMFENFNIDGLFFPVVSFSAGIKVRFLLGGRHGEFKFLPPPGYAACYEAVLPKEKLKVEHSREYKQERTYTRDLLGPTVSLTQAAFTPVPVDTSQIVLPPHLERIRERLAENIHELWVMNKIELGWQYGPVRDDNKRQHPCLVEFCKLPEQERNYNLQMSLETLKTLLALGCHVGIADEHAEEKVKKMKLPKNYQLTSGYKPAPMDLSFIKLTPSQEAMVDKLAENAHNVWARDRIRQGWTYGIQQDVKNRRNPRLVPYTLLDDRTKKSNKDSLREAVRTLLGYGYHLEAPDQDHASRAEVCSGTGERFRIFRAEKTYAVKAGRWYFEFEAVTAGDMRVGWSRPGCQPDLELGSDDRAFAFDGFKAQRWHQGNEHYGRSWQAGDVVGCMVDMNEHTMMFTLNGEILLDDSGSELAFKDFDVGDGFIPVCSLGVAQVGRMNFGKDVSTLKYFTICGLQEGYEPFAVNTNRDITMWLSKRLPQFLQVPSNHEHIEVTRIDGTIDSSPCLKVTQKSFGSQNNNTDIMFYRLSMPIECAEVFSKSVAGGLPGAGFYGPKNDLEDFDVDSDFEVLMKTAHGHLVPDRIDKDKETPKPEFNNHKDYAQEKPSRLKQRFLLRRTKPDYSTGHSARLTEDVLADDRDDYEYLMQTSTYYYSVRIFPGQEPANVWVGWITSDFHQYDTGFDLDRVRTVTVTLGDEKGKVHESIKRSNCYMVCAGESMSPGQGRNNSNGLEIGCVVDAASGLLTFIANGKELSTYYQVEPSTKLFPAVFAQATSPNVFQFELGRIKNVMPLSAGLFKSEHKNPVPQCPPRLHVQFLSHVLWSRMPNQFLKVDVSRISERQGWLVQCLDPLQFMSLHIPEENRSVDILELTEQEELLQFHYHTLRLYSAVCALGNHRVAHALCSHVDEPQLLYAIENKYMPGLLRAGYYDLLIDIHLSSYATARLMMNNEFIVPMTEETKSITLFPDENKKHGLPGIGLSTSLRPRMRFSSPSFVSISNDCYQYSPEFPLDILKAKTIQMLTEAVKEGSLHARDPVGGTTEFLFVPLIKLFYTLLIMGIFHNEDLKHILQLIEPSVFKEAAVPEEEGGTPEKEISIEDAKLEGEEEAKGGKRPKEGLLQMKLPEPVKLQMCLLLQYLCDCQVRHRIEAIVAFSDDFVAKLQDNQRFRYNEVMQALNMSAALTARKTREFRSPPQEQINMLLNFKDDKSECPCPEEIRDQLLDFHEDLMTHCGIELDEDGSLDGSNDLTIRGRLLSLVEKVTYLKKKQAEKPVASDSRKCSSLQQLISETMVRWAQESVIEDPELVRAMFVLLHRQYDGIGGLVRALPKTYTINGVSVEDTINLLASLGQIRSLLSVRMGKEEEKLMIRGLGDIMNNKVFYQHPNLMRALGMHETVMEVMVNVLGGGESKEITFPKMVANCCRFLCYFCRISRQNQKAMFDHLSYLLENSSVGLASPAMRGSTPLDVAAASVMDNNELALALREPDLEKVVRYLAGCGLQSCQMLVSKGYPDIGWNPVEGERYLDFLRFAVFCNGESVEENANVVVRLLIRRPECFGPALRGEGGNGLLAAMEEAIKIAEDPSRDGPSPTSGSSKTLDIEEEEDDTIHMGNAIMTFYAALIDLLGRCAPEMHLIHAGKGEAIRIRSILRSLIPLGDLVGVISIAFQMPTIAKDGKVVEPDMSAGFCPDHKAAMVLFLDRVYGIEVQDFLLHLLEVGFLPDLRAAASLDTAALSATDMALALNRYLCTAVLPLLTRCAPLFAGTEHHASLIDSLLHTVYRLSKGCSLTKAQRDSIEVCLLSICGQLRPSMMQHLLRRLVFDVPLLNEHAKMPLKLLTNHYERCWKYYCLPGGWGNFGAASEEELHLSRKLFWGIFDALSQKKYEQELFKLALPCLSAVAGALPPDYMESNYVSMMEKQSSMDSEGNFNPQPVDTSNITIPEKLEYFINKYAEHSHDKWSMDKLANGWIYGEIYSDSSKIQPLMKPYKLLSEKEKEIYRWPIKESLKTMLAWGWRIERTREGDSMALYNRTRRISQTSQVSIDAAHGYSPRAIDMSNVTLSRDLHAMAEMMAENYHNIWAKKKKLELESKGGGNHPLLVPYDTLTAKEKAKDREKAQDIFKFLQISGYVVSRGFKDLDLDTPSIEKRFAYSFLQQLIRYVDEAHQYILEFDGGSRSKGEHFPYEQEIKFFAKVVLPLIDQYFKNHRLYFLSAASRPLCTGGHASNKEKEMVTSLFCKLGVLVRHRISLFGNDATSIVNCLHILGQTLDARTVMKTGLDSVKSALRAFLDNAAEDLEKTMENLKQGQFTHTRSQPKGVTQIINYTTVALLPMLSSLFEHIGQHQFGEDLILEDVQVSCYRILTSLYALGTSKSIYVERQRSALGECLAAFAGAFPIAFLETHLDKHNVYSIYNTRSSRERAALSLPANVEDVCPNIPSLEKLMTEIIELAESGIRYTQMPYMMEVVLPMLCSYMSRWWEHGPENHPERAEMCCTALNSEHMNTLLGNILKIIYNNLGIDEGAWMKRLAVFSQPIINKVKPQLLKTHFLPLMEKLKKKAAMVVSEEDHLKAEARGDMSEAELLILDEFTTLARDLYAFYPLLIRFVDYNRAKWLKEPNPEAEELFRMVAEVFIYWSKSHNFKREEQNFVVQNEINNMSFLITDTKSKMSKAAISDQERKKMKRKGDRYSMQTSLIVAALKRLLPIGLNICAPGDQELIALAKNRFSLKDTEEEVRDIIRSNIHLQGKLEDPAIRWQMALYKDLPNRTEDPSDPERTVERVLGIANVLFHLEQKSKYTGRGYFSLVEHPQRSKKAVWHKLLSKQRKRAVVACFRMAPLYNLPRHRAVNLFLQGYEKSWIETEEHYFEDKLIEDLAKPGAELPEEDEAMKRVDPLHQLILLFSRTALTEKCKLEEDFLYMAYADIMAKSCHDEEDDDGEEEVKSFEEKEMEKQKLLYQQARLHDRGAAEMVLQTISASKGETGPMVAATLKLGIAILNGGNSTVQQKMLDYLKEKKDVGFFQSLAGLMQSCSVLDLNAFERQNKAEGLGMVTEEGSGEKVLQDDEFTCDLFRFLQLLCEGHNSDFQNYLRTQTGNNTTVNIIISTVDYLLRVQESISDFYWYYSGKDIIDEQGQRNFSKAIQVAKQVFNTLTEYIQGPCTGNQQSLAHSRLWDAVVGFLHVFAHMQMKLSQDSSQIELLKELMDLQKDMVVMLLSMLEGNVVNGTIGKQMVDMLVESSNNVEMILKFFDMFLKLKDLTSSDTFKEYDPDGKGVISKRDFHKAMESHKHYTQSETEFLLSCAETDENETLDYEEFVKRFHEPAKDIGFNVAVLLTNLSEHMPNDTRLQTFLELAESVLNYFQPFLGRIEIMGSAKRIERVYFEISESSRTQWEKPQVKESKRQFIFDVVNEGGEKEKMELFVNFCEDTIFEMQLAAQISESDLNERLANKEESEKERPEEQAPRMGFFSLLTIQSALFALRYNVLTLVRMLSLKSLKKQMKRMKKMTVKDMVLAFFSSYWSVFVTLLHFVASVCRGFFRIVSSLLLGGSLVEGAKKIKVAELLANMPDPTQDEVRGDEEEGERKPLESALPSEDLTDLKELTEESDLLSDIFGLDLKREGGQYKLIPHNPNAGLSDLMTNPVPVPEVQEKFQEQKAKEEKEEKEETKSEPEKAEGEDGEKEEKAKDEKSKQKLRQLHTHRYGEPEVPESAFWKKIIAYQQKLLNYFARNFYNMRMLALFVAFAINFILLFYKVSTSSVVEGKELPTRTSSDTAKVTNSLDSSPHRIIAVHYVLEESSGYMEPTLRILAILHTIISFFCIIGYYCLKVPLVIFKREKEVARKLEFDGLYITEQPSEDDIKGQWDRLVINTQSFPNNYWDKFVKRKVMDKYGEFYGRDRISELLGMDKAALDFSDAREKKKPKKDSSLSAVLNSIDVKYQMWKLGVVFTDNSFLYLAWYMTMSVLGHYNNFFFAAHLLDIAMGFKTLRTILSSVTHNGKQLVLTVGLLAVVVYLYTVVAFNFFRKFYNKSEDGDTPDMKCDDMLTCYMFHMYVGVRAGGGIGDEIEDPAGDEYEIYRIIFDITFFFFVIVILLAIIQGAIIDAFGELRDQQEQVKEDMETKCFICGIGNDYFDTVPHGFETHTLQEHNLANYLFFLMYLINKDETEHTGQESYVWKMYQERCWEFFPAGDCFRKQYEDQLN

L4865A RyR2 [3] = biological target: T1, L4865A RyR2; assay: TPeA block of ryanodine-modified L4865A RyR2; format: biochemical; conditions: 100 µM TPeA, 60 mV
Procedure, shortened: (§1)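 Ryanodine-modified single channels were used: purified HEK293-expressed mouse RyR2 (WT or mutant) in PE bilayers, symmetrical KCl/HEPES pH 7.2, room temperature. TAA was added to […], with the holding potential at 60 mV. Data were filtered at 5 kHz and sampled at 20 kHz. Open and blocked lifetimes came from 50% threshold analysis of ≥2 min records, and blocking parameters were derived from them. Mean ± SEM, unpaired t tests.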

I4861A RyR2 [4] = biological target: T2, I4861A RyR2 (Mus musculus, UniProt E9Q401, I4860A/I4861A); assay: TPeA block of ryanodine-modified I4861A RyR2; format: biochemical; conditions: 100 µM TPeA, 60 mV
T2 sequence (E9Q401 whole entry I4860A/I4861A): as the sequence (E9Q401 whole entry L4864A) above, with I4860A, I4861A, A4864L counted along it
Procedure, shortened: as §1

I4861A RyR2 [5] = biological target: T2, I4861A RyR2; assay: TPeA block of EMD 41000-activated I4861A RyR2; format: biochemical; conditions: 60 mV
I4867A RyR2 [6] = biological target: T3, I4867A RyR2 (Mus musculus, UniProt E9Q401, I4866A); assay: TPeA block of ryanodine-modified I4867A RyR2; format: biochemical; conditions: 100 µM TPeA, 60 mV
T3 sequence (E9Q401 whole entry I4866A): as the sequence (E9Q401 whole entry L4864A) above, with A4864L, I4866A counted along it
Procedure, shortened: as §1

WT mouse RyR2 = assay: TAA block of ryanodine-modified WT RyR2, single channel; format: biochemical; conditions: 60 mV; for rate of dissociation (koff), difference TBA vs TPeA: 200 µM TBA or 100 µM TPeA, 1 µM ryanodine-modified; for level of block: ryanodine-modified WT, 100 µM TPeA (200 µM TBA)
Procedure, shortened: as §1

I4862A RyR2 [7] = biological target: T4, I4862A RyR2 (Mus musculus, UniProt E9Q401, I4861A); assay: TPeA block of ryanodine-modified I4862A RyR2; format: biochemical; conditions: 100 µM TPeA, 60 mV
T4 sequence (E9Q401 whole entry I4861A): as the sequence (E9Q401 whole entry L4864A) above, with I4861A, A4864L counted along it
Procedure, shortened: as §1

[8] = biological target: recombinant WT mouse RyR2 (Mus musculus, UniProt E9Q401); assay: TAA block of EMD 41000-activated WT RyR2, single channel in planar bilayer; format: biochemical
Chain of recombinant WT mouse RyR2 (E9Q401 whole entry): as the sequence (E9Q401 whole entry L4864A) above, with A4864L counted along it

F4870A RyR2 [9] = biological target: T5, F4870A RyR2 (Mus musculus, UniProt E9Q401, F4869A); assay: TPeA block of ryanodine-modified F4870A RyR2; format: biochemical; conditions: 100 µM TPeA, 60 mV
T5 sequence (E9Q401 whole entry F4869A): as the sequence (E9Q401 whole entry L4864A) above, with A4864L, F4869A counted along it
Procedure, shortened: as §1

I4862A RyR2 [10] = biological target: T4, I4862A RyR2; assay: TPeA block of EMD 41000-activated I4862A RyR2; format: biochemical; conditions: 60 mV
RyR2 = assay: ShBP block of RyR2 in symmetrical 610 mM KCl; format: biochemical; conditions: for block at high K+ activity: preliminary, symmetrical 610 mM KCl plus up to 100 µM EMD 41000
K^+ channels = conditions: quoted range, ref Faraldo-Gómez et al., 2007; cited from earlier work
KcsA = conditions: cytosolic cavity of KcsA; ref Faraldo-Gómez et al., 2007; cited from earlier work
L4865A RyR2 [11] = biological target: T1, L4865A RyR2; assay: Ryanodine modification of L4865A RyR2; format: biochemical
Procedure, shortened: (§2)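 Mouse RyR2 (WT or TM10 alanine mutants) was expressed in HEK293 cells by Ca²⁺ phosphate transfection for 48 h, solubilized in CHAPS/phosphatidylcholine and purified on a 0–40% sucrose gradient. Single channels were incorporated into PE bilayers with the cytosolic side cis, in symmetrical KCl with 20 mM HEPES pH 7.2, at 22 ± 2°C. After 1 µM ryanodine, amplitudes were read at 60 mV. Mean ± SEM, n = 4–7, unpaired t test.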

F4870A RyR2 [12] = biological target: T5, F4870A RyR2; assay: Ryanodine modification of F4870A RyR2; format: biochemical
Procedure, shortened: as §2

I4862A RyR2 [13] = biological target: T4, I4862A RyR2; assay: Ryanodine modification of I4862A RyR2; format: biochemical
Procedure, shortened: as §2

I4867A RyR2 [14] = biological target: T3, I4867A RyR2; assay: Ryanodine modification of I4867A RyR2; format: biochemical
Procedure, shortened: as §2

I4861A RyR2 [15] = biological target: T2, I4861A RyR2; assay: Ryanodine modification of I4861A RyR2; format: biochemical
Procedure, shortened: as §2

[16] = 1 µM ryanodine, 60 mV, lower than WT

MAQVQGLYGLGEDRQHRKKQ-NH2 [LHBP] showed a Kd [1] of 65.9 µM.
In the case of `CCCCC[N+](CCCCC)(CCCCC)CCCCC` [TPeA, tetrapentylammonium], the “rate of association (kon) vs WT” value (L4865A RyR2 [2]; 100 µM TPeA) is reported as “unaffected”, the “rate of dissociation (koff) vs WT” value (L4865A RyR2 [2]; 100 µM TPeA) is reported as “significantly increased rates of TPeA dissociation” and the “residual current vs WT” value (L4865A RyR2 [2]; 100 µM TPeA) is reported as “indistinguishable from that of the WT channel”. For the same molecule, the “amplitude of full open state in presence of TPeA vs WT” value (from here on “amplitude of full open state … vs WT”) (L4865A RyR2 [2]) was “indistinguishable from that of the WT channel”, the “koff vs WT” value (L4865A RyR2 [3]) was “significant increase in koff” and the “kon vs WT” value (L4865A RyR2 [3]) was “unaffected”. For the same molecule, the level of block (L4865A RyR2 [3]) was “to a level indistinguishable from the closed state”, the “magnitude / probability of block (1 − Po) vs WT” value (“magnitude / probability … vs WT” for short) (L4865A RyR2 [3]) was “lower than that seen in the WT RyR channel” and the “affinity (Kd) vs WT” value (L4865A RyR2 [3]; in words) was “significant reduction in TPeA affinity”. The “koff vs WT” value (I4861A RyR2 [4]) was “significant increase in koff”, the “kon vs WT” value (I4861A RyR2 [4]) was “reduced significantly” and the level of block (I4861A RyR2 [4]) was “to a level indistinguishable from the closed state”. For the same molecule, the “magnitude / probability … vs WT” value (I4861A RyR2 [4]) was “lower than that seen in the WT RyR channel”, the “affinity (Kd) vs WT” value (I4861A RyR2 [4]; in words) was “significant reduction in TPeA affinity” and the “probability of block (1 − Po) vs WT” value (I4861A RyR2 [5]; 100 µM TPeA) was “reduced significantly”. The “rate of association (kon) vs WT” value (I4861A RyR2 [5]; 100 µM TPeA) was “unaffected”, the “rate of dissociation (koff) vs WT” value (I4861A RyR2 [5]; 100 µM TPeA) was “significantly increased rates of TPeA dissociation” and the “residual current vs WT” value (I4861A RyR2 [5]; 100 µM TPeA) was “slightly lower than the equivalent current in the WT RyR2”. The “affinity (Kd) vs WT” value (I4861A RyR2 [5]; 100 µM TPeA, in words) was “significant decreases in TPeA affinity”, the “amplitude of full open state … vs WT” value (I4861A RyR2 [5]) was “indistinguishable from that of the WT channel” and the “koff vs WT” value (I4867A RyR2 [6]) was “significant increase in koff”. The “kon vs WT” value (I4867A RyR2 [6]) was “reduced significantly”, the level of block (I4867A RyR2 [6]) was “to a level indistinguishable from the closed state” and the “magnitude / probability … vs WT” value (I4867A RyR2 [6]) was “lower than that seen in the WT RyR channel”. For the same molecule, the “affinity (Kd) vs WT” value (I4867A RyR2 [6]; in words) was “significant reduction in TPeA affinity”, the “rate of dissociation (koff), difference TBA vs TPeA” value (WT mouse RyR2) was “very marked difference in the rates of dissociation of TBA and TPeA is retained” and the level of block (WT mouse RyR2) was “to a level indistinguishable from the closed state; also recorded: completely occlude the RyR2 pore”. For the same molecule, the “koff vs WT” value (I4862A RyR2 [7]) was “significant increase in koff”, the “kon vs WT” value (I4862A RyR2 [7]) was “unaffected” and the level of block (I4862A RyR2 [7]) was “to a level indistinguishable from the closed state”. For the same molecule, the “magnitude / probability … vs WT” value (I4862A RyR2 [7]) was “lower than that seen in the WT RyR channel”, the “affinity (Kd) vs WT” value (I4862A RyR2 [7]; in words) was “significant reduction in TPeA affinity” and the “fold decrease in koff between TBA and TPeA” value ([8]; EMD 41000-activated, 610 mM K+, 60 mV, TPeA relative to TBA) was 22 -fold. The “koff vs WT” value (F4870A RyR2 [9]) was “significant increase in koff”, the “kon vs WT” value (F4870A RyR2 [9]) was “reduced significantly” and the level of block (F4870A RyR2 [9]) was “to a level indistinguishable from the closed state”. The “magnitude / probability … vs WT” value (F4870A RyR2 [9]) was “lower than that seen in the WT RyR channel”, the “affinity (Kd) vs WT” value (F4870A RyR2 [9]; in words) was “significant reduction in TPeA affinity” and the “probability of block (1 − Po) vs WT” value (I4862A RyR2 [10]; 100 µM TPeA) was “reduced significantly”. The “rate of association (kon) vs WT” value (I4862A RyR2 [10]; 100 µM TPeA) was “unaffected”, the “rate of dissociation (koff) vs WT” value (I4862A RyR2 [10]; 100 µM TPeA) was “significantly increased rates of TPeA dissociation, with the most dramatic effect seen in I4862A” and the “residual current vs WT” value (I4862A RyR2 [10]; 100 µM TPeA) was “indistinguishable from that of the WT channel”. For the same molecule, the “affinity (Kd) vs WT” value (I4862A RyR2 [10]; 100 µM TPeA, in words) was “significant decreases in TPeA affinity” and the “amplitude of full open state … vs WT” value (I4862A RyR2 [10]) was “indistinguishable from that of the WT channel”.
In the case of MAAVVGLYGLGEDRQHRKKQ [MHBPII], the “block at high K+ activity” value (RyR2) is reported as “ineffective”.
In the case of `CCCC[N+](CCCC)(CCCC)CCCC` [TBA, tetrabutylammonium], the “rate of dissociation (koff), difference TBA vs TPeA” value (WT mouse RyR2) is listed as “very marked difference in the rates of dissociation of TBA and TPeA is retained”, the level of block (WT mouse RyR2) is listed as “completely occlude the RyR2 pore” and the koff (K^+ channels) is listed as 10 to 200 s⁻¹. The pore occlusion (KcsA) was “fully occludes the pore of the channel”, the Kd [8] was 179 µM and the koff [8] was 412 s⁻¹.
In the case of ryanodine, the “reduction in conductance of ryanodine-modified state vs WT modified channel” value (from here on “reduction in conductance”) (L4865A RyR2 [11]; [16]) is reported as ~10%, the “Po and unitary conductance on ryanodine modification” value (shortened to “Po and unitary conductance”) (L4865A RyR2 [11]; ryanodine) is reported as “characteristic increase in Po and reduction in unitary conductance” and the “reduction in conductance” value (F4870A RyR2 [12]; [16]) is reported as ~10%. For the same molecule, the “Po and unitary conductance” value (F4870A RyR2 [12]; ryanodine) was “characteristic increase in Po and reduction in unitary conductance”, the “amplitude of ryanodine-modified open state vs WT modified channel” value (I4862A RyR2 [13]; 1 µM ryanodine, 60 mV) was “not significantly different from that of the WT channel” and the “Po and unitary conductance” value (I4862A RyR2 [13]; ryanodine) was “characteristic increase in Po and reduction in unitary conductance”. The “reduction in conductance” value (I4867A RyR2 [14]; [16]) was ~10%, the “Po and unitary conductance” value (I4867A RyR2 [14]; ryanodine) was “characteristic increase in Po and reduction in unitary conductance” and the “amplitude of ryanodine-modified open state vs WT modified channel” value (I4861A RyR2 [15]; 1 µM ryanodine, 60 mV) was “not significantly different from that of the WT channel”. For the same molecule, the “Po and unitary conductance” value (I4861A RyR2 [15]; ryanodine) was “characteristic increase in Po and reduction in unitary conductance”.
For `CCCCCC[N+](CCCCCC)(CCCCCC)CCCCCC` [THexA, tetrahexylammonium], the Kd [8] was 2.58 µM, the “fold increase in affinity between TBA and THexA” value ([8]; EMD 41000-activated, 610 mM K+, 60 mV, THexA relative to TBA) was 69.5 -fold and the “fold decrease in koff between TPeA and THexA” value ([8]; EMD 41000-activated, 610 mM K+, 60 mV, THexA relative to TPeA) was 1.7 -fold.
In the case of MAAVAGLYGLGEDRQHRKKQ [ShBP], the “reduction in Po” value (RyR2; 20 µM ShBP cytosolic, ryanodine-modified, symmetrical 610 mM KCl) is reported as “no significant reduction in Po” and the “block at high K+ activity” value (RyR2) is reported as “ineffective”.
For MAVVAGLYGLGEDRQHRKKQ-NH2 [MHBPI], the Kd [1] was 27.8 µM.
